Results from paper PMC7947324 (Pharmacology Research & Perspectives, 2021).
Entries after “also recorded” stand apart in the source; their conditions may differ.

What was measured:
INS‐1 (832/3) cells [1] = experiment: Membrane phospholipid AA and EPA composition of INS‐1; format: cell-based, rat; conditions: 100 μM AA‐enriched medium, 48 h
INS‐1 (832/3) cells [2] = experiment: Relative gene expression by qPCR in INS‐1; format: cell-based, rat; conditions: for Ptges expression vs. control: 2^ΔΔCt method, AA enrichment alone or 10 ng/ml IL‐1β
INS‐1 (832/3) cells [3] = experiment: INS‐1; format: cell-based, rat; conditions: for effect of antagonist on the PGE2 dose–response (GSIS): 10 µM antagonist, PGE2 1 pM to 50 μM; for effect of antagonist on the sulprostone dose–response (GSIS): sulprostone 1 pM to 50 μM; for reduction of GSIS at high concentration compared with PGE2: 50–100 µM; for concentration from which the agonist reduces GSIS / effect of agonist on GSIS (dose–response): agonist alone; for effect of agonist on GSIS (dose–response): 1 pM to 50 or 100 μM, 16.7 mM glucose
Method in brief: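 INS‐1 (832/3) cells (passage 35 or below) plated and cultured 72 h before GSIS. Agonists tested from 1 pM to 10, 50 or 100 µM, with or without 20 µM EP3 antagonist or 10 µM other EP antagonists. Insulin measured by in‐house ELISA and expressed relative to 16.7 mM glucose. N = 3–5 independent experiments, mean ± SEM, two‐way ANOVA with Holm–Sidak.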

rat EP3 receptor = conditions: cited from earlier work
rat EP1 receptor = conditions: cited from earlier work
mouse DP2 receptor [4] = experiment: Published agonism at mouse DP2 receptor; format: biochemical; conditions: from published pKi values of Table 3
mouse DP2 receptor [5] = conditions: ref Table 3; cited from earlier work
INS‐1 (832/3) cells [6] = conditions: cited from earlier work
INS‐1 (832/3) cells [7] = experiment: PGE2 production; format: cell-based, rat; conditions: BSA or AA cultured cells, 10 ng/mL IL‐1β or vehicle
INS‐1 (832/3) cells [8] = experiment: Total insulin content of INS‐1; format: cell-based, rat; conditions: 10 ng/ml, regardless of fatty acid treatment
Method in brief: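 Cells at 70% confluence were cultured 48 h in medium with 1% fatty acid‐free BSA, with or without 100 μM AA, then 24 h with vehicle or 10 ng/ml IL‐1β. Assay groups were 1.7 mM glucose, 16.7 mM glucose, 16.7 mM + 10 nM agonist, and 16.7 mM + 20 µM EP3 antagonist. Secreted insulin was given as percent of content; content and secretion by in‐house ELISA. N = 3–4, mean ± SEM, two‐way ANOVA with Holm–Sidak.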

CCCCC/C=C\C/C=C\C/C=C\C/C=C\CCCC(=O)O [AA, arachidonic acid]
AA abundance in membrane phospholipids vs controls (INS‐1 (832/3) cells [1]): 4 fold | AA:EPA ratio vs controls (INS‐1 (832/3) cells [1]): 25 fold | Ptges expression vs. control (INS‐1 (832/3) cells [2]): ~ 3.5 fold

O=C(O)CC/C=C\CC[C@H]1[C@H](N2CCOCC2)C(=O)C[C@H]1OCc1ccc(-c2ccccc2)cc1 [AH2384B]
effect of antagonist on the PGE2 dose–response (GSIS) (INS‐1 (832/3) cells [3]): excluded from mediating the effect of PGE2 on GSIS | effect of antagonist on the sulprostone dose–response (GSIS) (INS‐1 (832/3) cells [3]; 10 μM antagonist): neither SC51089, AH2384B, SC19220, nor L161,982 affecting the sulprostone dose–response

CCC#CC[C@H](C)[C@H](O)C#C[C@@H]1[C@H]2C/C(=C/COCC(=O)O)C[C@H]2C[C@H]1O [Cicaprost, cicaprost]
reduction of GSIS at high concentration compared with PGE2 (INS‐1 (832/3) cells [3]): nearly reaching the maximal potency of PGE2 | concentration from which the agonist reduces GSIS (INS‐1 (832/3) cells [3]): 1 µM

CC#CCC(C)[C@H](O)/C=C/[C@@H]1[C@H]2C/C(=C/CCCC(=O)O)C[C@H]2C[C@H]1O (stereo partly drawn) [Iloprost, iloprost]
agonist type at rat EP3 receptor (rat EP3 receptor): full agonist | agonist type at rat EP1 receptor (rat EP1 receptor): only a partial agonist | effect of agonist on GSIS (dose–response) (INS‐1 (832/3) cells [3]): dose‐dependently reduces GSIS; also recorded: significantly reduce INS‐1 cell GSIS

COc1ccc2c(c1)c(CC(=O)O)c(C)n2C(=O)c1ccc(Cl)cc1 [Indomethacin, indomethacin]
effect of agonist on GSIS (dose–response) (INS‐1 (832/3) cells [3]): no significant effect | effect of agonist on GSIS (dose–response) (INS‐1 (832/3) cells [3]; listed as indomethacin): no effect on GSIS

CCCCc1nn(-c2ccccc2C(F)(F)F)c(=O)n1Cc1ccc(-c2ccccc2S(=O)(=O)NC(=O)c2sccc2C)cc1 [L161,982]
effect of antagonist on the PGE2 dose–response (GSIS) (INS‐1 (832/3) cells [3]): excluded from mediating the effect of PGE2 on GSIS | effect of antagonist on the sulprostone dose–response (GSIS) (INS‐1 (832/3) cells [3]; 10 μM antagonist): neither SC51089, AH2384B, SC19220, nor L161,982 affecting the sulprostone dose–response

COc1ccc(Br)cc1S(=O)(=O)NC(=O)/C=C/c1ccccc1Cc1ccc2ccccc2c1 [L798,106]
effect of antagonist on GSIS reduced by PGD2, PGF2α, cicaprost or U‐46619 (INS‐1 (832/3) cells [3]; 20 μM L798,106): fully restores INS‐1 (832/3) GSIS | increase in GSIS vs. 16.7 mM glucose alone (INS‐1 (832/3) cells [3]; 20 µM, AA enrichment and 10 ng/ml IL‐1β pretreatment): ~ 30% | effect of antagonist alone on GSIS (INS‐1 (832/3) cells [3]; 20 µM, no IL‐1β treatment, control and AA‐enriched cells): no potentiating effect; also recorded: unaffected | increase of the IC50 for PGE2 (reduction of GSIS) by antagonist (INS‐1 (832/3) cells [3]; PGE2 1 pM to 10 μM with and without 20 μM L798,106): over 100 fold

CCCCC[C@H](O)/C=C/[C@H]1C(=O)C[C@H](O)[C@@H]1C/C=C\CCCC(=O)O [PGD2]
reduction of GSIS at high concentration compared with PGE2 (INS‐1 (832/3) cells [3]): nearly reaching the maximal potency of PGE2 | concentration from which the agonist reduces GSIS (INS‐1 (832/3) cells [3]): 1 µM

CCCCC[C@H](O)/C=C/[C@H]1[C@H](O)CC(=O)[C@@H]1C/C=C\CCCC(=O)O [PGE2]
reduced potency at DP2 as compared to EP3 (mouse DP2 receptor [4]): ~ 3000 fold | agonist type at mouse DP2 receptor (mouse DP2 receptor [5]): full agonist | potentiation of GSIS (INS‐1 (832/3) cells [3]; 10 nM, AA‐enriched cells pretreated with IL‐1β): approximately twofold | effect on GSIS (INS‐1 (832/3) cells [3]; 10 nM, IL‐1β‐treated control (BSA) cells): no further inhibitory effect | effect on GSIS (INS‐1 (832/3) cells [3]; 10 nM, cells without IL‐1β, with or without AA enrichment): blunts INS‐1 (832/3) GSIS regardless of AA enrichment | effect of agonist on GSIS (dose–response) (INS‐1 (832/3) cells [3]): reduces INS‐1 (832/3) GSIS in a dose‐dependent manner; also recorded: significantly reduce INS‐1 cell GSIS | maximal reduction in GSIS (INS‐1 (832/3) cells [3]; maximal potency): ~ 60%

CC/C=C\C[C@H](O)/C=C/[C@H]1[C@H](O)CC(=O)[C@@H]1C/C=C\CCCC(=O)O [PGE3]
effect on INS‐1 cell GSIS (INS‐1 (832/3) cells [6]): significantly reduce INS‐1 cell GSIS

CCCCC[C@H](O)/C=C/[C@H]1[C@H](O)CC(=O)[C@@H]1CCCCCCC(=O)O [PGE 1]
effect on INS‐1 cell GSIS (INS‐1 (832/3) cells [6]): significantly reduce INS‐1 cell GSIS

CCCCC[C@H](O)/C=C/[C@@H]1[C@@H](C/C=C\CCCC(=O)O)[C@@H](O)C[C@H]1O [PGF2α]
reduction of GSIS at high concentration compared with PGE2 (INS‐1 (832/3) cells [3]): nearly reaching the maximal potency of PGE2 | concentration from which the agonist reduces GSIS (INS‐1 (832/3) cells [3]): 1 µM

CC(=O)NNC(=O)N1Cc2ccccc2Oc2ccc(Cl)cc21 [SC19220]
effect of antagonist on the PGE2 dose–response (GSIS) (INS‐1 (832/3) cells [3]): neither of two EP1 antagonists, SC19220 or SC51089, affect the PGE2 dose–response | effect of antagonist on the sulprostone dose–response (GSIS) (INS‐1 (832/3) cells [3]; 10 μM antagonist): neither SC51089, AH2384B, SC19220, nor L161,982 affecting the sulprostone dose–response

CS(=O)(=O)NC(=O)CCC/C=C\C[C@H]1C(=O)C[C@@H](O)[C@@H]1/C=C/[C@@H](O)COc1ccccc1 [Sulprostone, sulprostone]
effect of agonist on GSIS (dose–response) (INS‐1 (832/3) cells [3]): nearly identical results as with PGE2; also recorded: significantly reduce INS‐1 cell GSIS

IL‐1β: Interleukin‐1β, cytokine used at 10 ng/ml to mimic the diabetic state and induce PGE2 production
substrate‐dependent PGE2 production (INS‐1 (832/3) cells [7]): only induced with IL‐1β treatment | reduction of insulin content (INS‐1 (832/3) cells [8]): ~50% | Ptger1 expression (INS‐1 (832/3) cells [2]; 10 ng/ml IL‐1β): unaffected | Ptger3 expression upregulation (INS‐1 (832/3) cells [2]; 10 ng/ml IL‐1β): ~ 6 fold | Ptger4 expression upregulation (INS‐1 (832/3) cells [2]; 10 ng/ml IL‐1β): ~ 10 fold | Ptges2 expression induction (INS‐1 (832/3) cells [2]; 10 ng/ml IL‐1β): ~ 2 fold | Ptges3 expression induction (INS‐1 (832/3) cells [2]; 10 ng/ml IL‐1β): ~ 2.5 fold | Ptgs1 expression induction (INS‐1 (832/3) cells [2]; 10 ng/ml IL‐1β): 2–4 fold | Ptgs2 expression induction (INS‐1 (832/3) cells [2]; 10 ng/ml IL‐1β): ~ 10 fold | Ptges expression vs. control (INS‐1 (832/3) cells [2]): ~ 100 fold

PF‐04418948
effect of antagonist on the PGE2 dose–response (GSIS) (INS‐1 (832/3) cells [3]): no effect

SC51089
effect of antagonist on the PGE2 dose–response (GSIS) (INS‐1 (832/3) cells [3]): neither of two EP1 antagonists, SC19220 or SC51089, affect the PGE2 dose–response | effect of antagonist on the iloprost dose–response curve (GSIS) (INS‐1 (832/3) cells [3]; 10 μM antagonist, iloprost 1 pM to 100 μM): no effect | effect of antagonist on the sulprostone dose–response (GSIS) (INS‐1 (832/3) cells [3]; 10 μM antagonist): neither SC51089, AH2384B, SC19220, nor L161,982 affecting the sulprostone dose–response
